Assay results: paper PMC5532717 (ACS Central Science, 2017)

How the values were obtained:
Assay type in all cases: biochemical
human α-glucosidase GAA = human α-glucosidase GAA (Homo sapiens, UniProt P10253); assay: In vitro apparent IC50, recombinant GAA
Procedure, shortened: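 The enzyme source was GBA2-overexpressing HEK293T lysate or recombinant human GAA. It was preincubated 30 min at 37 °C with a range of test compound concentrations, then transferred into 4-MU glucoside substrate mixture to measure residual activity. Quenched with 1 M NaOH–glycine pH 10.3; 4-MU fluorescence at λex 366/λem 445 nm. Apparent IC50 is the mean of three technical replicates.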

GANAB = target: T1, GANAB (Mus musculus, UniProt Q8BHN3); assay: Competitive ABPP against probe 13 in mouse gastrointestinal lysate; details: mouse intestine lysate, 1 h at 37 °C
T1 sequence (Q8BHN3 33-944): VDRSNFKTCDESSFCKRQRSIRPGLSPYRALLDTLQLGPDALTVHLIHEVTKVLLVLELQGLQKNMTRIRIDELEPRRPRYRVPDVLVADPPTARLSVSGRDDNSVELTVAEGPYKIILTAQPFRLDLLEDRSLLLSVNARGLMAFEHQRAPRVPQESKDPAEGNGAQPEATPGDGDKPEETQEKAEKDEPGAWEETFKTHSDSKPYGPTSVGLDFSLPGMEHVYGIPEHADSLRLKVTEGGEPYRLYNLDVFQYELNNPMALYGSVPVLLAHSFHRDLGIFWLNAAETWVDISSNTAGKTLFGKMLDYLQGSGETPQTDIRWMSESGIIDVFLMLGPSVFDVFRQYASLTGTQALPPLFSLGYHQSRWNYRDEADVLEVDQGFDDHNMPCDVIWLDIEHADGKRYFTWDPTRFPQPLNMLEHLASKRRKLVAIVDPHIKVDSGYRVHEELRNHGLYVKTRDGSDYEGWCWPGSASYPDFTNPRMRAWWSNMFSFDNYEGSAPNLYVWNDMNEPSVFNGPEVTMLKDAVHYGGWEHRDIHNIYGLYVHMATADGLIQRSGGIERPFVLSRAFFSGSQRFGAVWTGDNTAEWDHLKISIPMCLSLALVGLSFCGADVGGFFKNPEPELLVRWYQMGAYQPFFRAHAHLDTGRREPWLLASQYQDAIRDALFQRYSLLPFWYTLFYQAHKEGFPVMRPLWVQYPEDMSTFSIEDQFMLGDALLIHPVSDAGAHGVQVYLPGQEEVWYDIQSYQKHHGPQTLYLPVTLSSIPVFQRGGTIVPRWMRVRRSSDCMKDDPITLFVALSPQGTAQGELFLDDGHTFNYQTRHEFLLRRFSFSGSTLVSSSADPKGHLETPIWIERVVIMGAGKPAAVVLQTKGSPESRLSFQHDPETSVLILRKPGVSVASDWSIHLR
T1 sequence (O08795 15-521 partner): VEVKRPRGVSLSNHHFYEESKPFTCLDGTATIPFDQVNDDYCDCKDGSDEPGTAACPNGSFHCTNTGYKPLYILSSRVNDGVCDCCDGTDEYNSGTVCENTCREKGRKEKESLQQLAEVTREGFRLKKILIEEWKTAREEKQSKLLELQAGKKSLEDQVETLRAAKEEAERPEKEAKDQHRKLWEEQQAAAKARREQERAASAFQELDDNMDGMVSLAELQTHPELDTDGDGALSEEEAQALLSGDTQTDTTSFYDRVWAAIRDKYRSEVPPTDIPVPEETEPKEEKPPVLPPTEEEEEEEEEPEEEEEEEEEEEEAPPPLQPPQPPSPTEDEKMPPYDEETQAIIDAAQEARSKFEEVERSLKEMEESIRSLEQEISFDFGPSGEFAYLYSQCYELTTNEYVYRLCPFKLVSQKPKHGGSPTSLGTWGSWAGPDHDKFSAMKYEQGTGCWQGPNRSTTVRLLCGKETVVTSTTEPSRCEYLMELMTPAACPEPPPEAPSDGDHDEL
Procedure, shortened: (§1)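 Mixed mouse duodenum, jejunum and ileum homogenates were made in 25 mM potassium phosphate pH 6.5 with protease inhibitors (40 μg protein). Held 5 min on ice in McIlvaine buffer pH 4 or 7. Incubated 1 h at 37 °C with test compound (final 150 to 0.005 μM, plus 0), then probe 13 for 30 min at 37 °C. Boiled in Laemmli buffer, 10% SDS–PAGE, Cy5 fluorescence scan.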

[1] = system: maltase-glycoamylase (MGAM); assay: as above; details: mouse intestine lysate, 1 h at 37 °C
Procedure, shortened: as §1

GAA = GAA (Mus musculus, UniProt P70699); assay: as above; details: mouse intestine lysate, 1 h at 37 °C
GAA, sequence (P70699 70-953): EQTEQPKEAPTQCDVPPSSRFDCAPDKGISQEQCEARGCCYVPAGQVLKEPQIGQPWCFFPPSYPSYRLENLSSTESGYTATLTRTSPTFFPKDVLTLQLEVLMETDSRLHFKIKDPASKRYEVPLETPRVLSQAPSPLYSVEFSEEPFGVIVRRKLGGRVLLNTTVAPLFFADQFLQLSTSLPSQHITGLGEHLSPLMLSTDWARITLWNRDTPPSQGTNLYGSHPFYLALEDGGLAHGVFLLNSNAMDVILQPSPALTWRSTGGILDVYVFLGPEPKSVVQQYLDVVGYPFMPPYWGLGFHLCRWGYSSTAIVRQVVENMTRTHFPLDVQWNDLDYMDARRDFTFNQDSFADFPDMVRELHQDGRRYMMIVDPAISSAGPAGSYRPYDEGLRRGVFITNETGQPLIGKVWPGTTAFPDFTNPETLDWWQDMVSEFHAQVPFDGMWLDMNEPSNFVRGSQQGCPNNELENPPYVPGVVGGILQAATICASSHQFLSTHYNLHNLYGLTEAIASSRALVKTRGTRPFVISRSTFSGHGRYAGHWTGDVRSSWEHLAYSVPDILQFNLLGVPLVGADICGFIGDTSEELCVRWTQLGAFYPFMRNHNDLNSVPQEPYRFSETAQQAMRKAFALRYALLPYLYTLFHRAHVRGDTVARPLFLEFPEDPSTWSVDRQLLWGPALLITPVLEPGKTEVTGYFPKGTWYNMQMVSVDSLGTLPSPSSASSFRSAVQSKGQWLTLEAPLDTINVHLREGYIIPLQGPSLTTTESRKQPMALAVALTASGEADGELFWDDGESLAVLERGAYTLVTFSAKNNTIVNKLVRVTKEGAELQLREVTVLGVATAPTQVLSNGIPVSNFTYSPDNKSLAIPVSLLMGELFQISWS
Procedure, shortened: as §1

GBA1 = target: T2, GBA1 (Mus musculus, UniProt P17439); assay: as above; details: mouse intestine lysate, 1 h at 37 °C
T2 sequence (P17439 20-515): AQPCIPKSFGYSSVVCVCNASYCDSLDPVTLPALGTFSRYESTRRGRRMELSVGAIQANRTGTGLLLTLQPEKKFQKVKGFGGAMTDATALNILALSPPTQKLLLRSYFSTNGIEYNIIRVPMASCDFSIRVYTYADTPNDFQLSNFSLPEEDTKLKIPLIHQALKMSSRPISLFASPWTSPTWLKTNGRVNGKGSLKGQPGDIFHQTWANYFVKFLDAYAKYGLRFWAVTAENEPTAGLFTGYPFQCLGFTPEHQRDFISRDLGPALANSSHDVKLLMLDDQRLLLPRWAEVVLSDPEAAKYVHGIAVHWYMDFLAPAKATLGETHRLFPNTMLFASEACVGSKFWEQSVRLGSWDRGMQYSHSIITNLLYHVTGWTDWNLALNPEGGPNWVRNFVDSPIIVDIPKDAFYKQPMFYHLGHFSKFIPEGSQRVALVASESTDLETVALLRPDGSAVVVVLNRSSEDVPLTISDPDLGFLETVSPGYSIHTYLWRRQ
Procedure, shortened: as §1

IC50 (human α-glucosidase GAA): 82 ± 1 nM
inhibition of probe 13 labeling of GANAB (GANAB): inhibited
inhibition of probe 13 labeling of MGAM [1]: inhibited
inhibition of probe 13 labeling of GAA (GAA): inhibited
competition of off-target probe 13 labeling of GBA1 (GBA1): not outcompeted
SMILES: O=S1(=O)O[C@@H]2[C@H](O)[C@@H](O)[C@H](O)[C@@H](CO)[C@@H]2O1 [Compound 5, 1,6-epi-cyclophellitol cyclosulfate]
